The source of these data is ChEMBL document CHEMBL1152476, “Synthesis and in vitro cytotoxicity of 9-anilinoacridines bearing N-mustard residue on both anilino and acridine rings” (Eur J Med Chem, 2009).

A word on the IC50: it is the point on the concentration scale where inhibition reaches its midpoint. Lower therefore signals greater potency in that assay.

The nature of data set [1]: Solubility in dimethyl sulfoxide. Format: physicochemical.
Data set [2] deals with CCRF-CEM. The data set is described as follows: Antitumor activity in human CCRF-CEM cells xenografted mouse at 2 mg/kg, iv qd for 3 days. Details: dose 2 mg/kg. The format is functional, organism-based. A digest of the protocol: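 Mice received intravenous injection at 2 mg/kg, once daily ×3 (QD×3), in a DMSO/Tween 80/normal saline vehicle.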
The subject of data set [3] is CCRF-CEM. The data set is described as follows: Cytotoxicity against human CCRF-CEM cells after 72 hrs by XTT-tetrazolium assay. The format is functional, cell-based. A digest of the protocol: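 CCRF-CEM human T-cell acute lymphocytic leukemia cells exposed for 72 h to six or seven concentrations per compound. Phenazine methosulfate–XTT was then added for 6 h at 37 °C, and absorbance was read at 450 and 630 nm. IC50 was derived from the dose–effect relationship by median–effect plot analysis.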

Data set [4] can be described thus: Solubility in normal saline. Format: physicochemical. Particulars: buffer.
Data set [5] in a line: Solubility in Tween 80. Format: physicochemical.
In data set [6] the test system is CCRF-CEM. The data set is described as follows: Ratio of AHMA IC50 to compound IC50 against human CCRF-CEM cells. The format is functional. A digest of the protocol: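 Ratio of AHMA IC50 to test compound IC50, both from the same 72 h CCRF-CEM XTT assay. Six or seven concentrations per drug were tested, and each IC50 came from a median–effect analysis of the dose–effect relationship.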

For the molecule `COc1cc(N)cc(Nc2c3ccccc3nc3c(OCCN(CCCl)CCCl)cccc23)c1`, the solubility result in data set [1], in data set [4] and in data set [5] was “Insoluble” each time. Further, the Activity entry in the data set with CCRF-CEM [2] was “Toxic”. Half-maximal inhibition with CCRF-CEM [3] (IC50) required 6.7 nM. The “Ratio IC50” value in the data set with CCRF-CEM [6] came to 30.

Regarding `ClCCN(CCCl)CCCCOc1cccc(Nc2c3ccccc3nc3c(OCCN(CCCl)CCCl)cccc23)c1`, the solubility result in data set [1], in data set [4] and in data set [5] was “Insoluble” each time. In addition, the Activity result in the data set on CCRF-CEM [2] is “Toxic”. This molecule also had an IC50 in the data set on CCRF-CEM [3] of 6 nM. The “Ratio IC50” value with CCRF-CEM [6] stood at 30.

For `ClCCN(CCCl)CCOc1ccc(Nc2c3ccccc3nc3ccccc23)cc1`, the solubility entry in data set [1], in data set [4] and in data set [5] was “Insoluble” in each case. Moreover, the Activity entry in the data set on CCRF-CEM [2] is “Toxic”. In addition, the “Ratio IC50” value with CCRF-CEM [6] was 30.

In the case of `ClCCN(CCCl)CCCCOc1cccc2c(Nc3ccc(OCCN(CCCl)CCCl)cc3)c3ccccc3nc12`, the solubility result in data set [1], in data set [4] and in data set [5] was “Insoluble” throughout. In addition, in the data set with CCRF-CEM [2], the Activity entry was “Toxic”. Also, inhibition in the data set on CCRF-CEM [3] was half-maximal at 1.3 nM (IC50). The “Ratio IC50” value with CCRF-CEM [6] was 30.

Turning to `ClCCN(CCCl)CCCCOc1ccc(Nc2c3ccccc3nc3c(OCCN(CCCl)CCCl)cccc23)cc1`, the solubility entry in data set [1], in data set [4] and in data set [5] was “Insoluble” throughout. Also, the Activity entry in the data set on CCRF-CEM [2] was “Toxic”. This molecule showed an IC50 in the data set with CCRF-CEM [3] of 21 nM. In the data set on CCRF-CEM [6], the “Ratio IC50” value was found to be 30.

For `COc1cc(N)cc(Nc2c3ccccc3nc3c(OCCCCN(CCCl)CCCl)cccc23)c1`, the solubility entry in data set [1], in data set [4] and in data set [5] was “Insoluble” throughout. In the data set on CCRF-CEM [2], the Activity entry was “Toxic”. Moreover, in the data set with CCRF-CEM [6], the “Ratio IC50” value came to 30.

For the molecule `ClCCN(CCCl)CCCCOc1ccc(Nc2c3ccccc3nc3ccccc23)cc1`, the solubility entry in data set [1], in data set [4] and in data set [5] was “Insoluble” each time. For the same molecule, in the data set with CCRF-CEM [2], the Activity entry was “Toxic”. Moreover, half-maximal inhibition in the data set on CCRF-CEM [3] (IC50) required 56 nM. Moreover, in the data set with CCRF-CEM [6], the “Ratio IC50” value was found to be 30.

With `CC(=O)O[C@H]1C(=O)[C@@]2(C)[C@H]([C@H](OC(=O)c3ccccc3)[C@]3(O)C[C@H](OC(=O)[C@H](O)[C@@H](NC(=O)c4ccccc4)c4ccccc4)C(C)=C1C3(C)C)[C@]1(OC(C)=O)CO[C@@H]1C[C@@H]2O`, the Activity entry with CCRF-CEM [2] is “Toxic”.

For the molecule `ClCCN(CCCl)CCOc1cccc(Nc2c3ccccc3nc3c(OCCN(CCCl)CCCl)cccc23)c1`, the solubility entry in data set [1], in data set [4] and in data set [5] was “Insoluble” throughout. Also, the Activity entry in the data set on CCRF-CEM [2] is “Toxic”. In the data set with CCRF-CEM [3], this molecule registered an IC50 of 17 nM. Besides, in the data set with CCRF-CEM [6], the “Ratio IC50” value came to 30.

`ClCCN(CCCl)CCCCOc1cccc(Nc2c3ccccc3nc3ccccc23)c1`: the solubility result in data set [1], in data set [4] and in data set [5] was “Insoluble” throughout. Also, in the data set with CCRF-CEM [2], the Activity result is “Toxic”. Besides, half-maximal inhibition in the data set with CCRF-CEM [3] (IC50) required 392 nM. Moreover, the “Ratio IC50” value in the data set with CCRF-CEM [6] is recorded as 30.

Turning to `ClCCN(CCCl)CCOc1cccc(Nc2c3ccccc3nc3ccccc23)c1`, the solubility result in data set [1], in data set [4] and in data set [5] was “Insoluble” each time. Besides, in the data set on CCRF-CEM [2], the Activity result was “Toxic”. Also, in the data set on CCRF-CEM [3], the IC50 was 86 nM. In the data set on CCRF-CEM [6], the “Ratio IC50” value was found to be 30.

Turning to `ClCCN(CCCl)CCOc1ccc(Nc2c3ccccc3nc3c(OCCN(CCCl)CCCl)cccc23)cc1`, the solubility result in data set [1], in data set [4] and in data set [5] was “Insoluble” each time. Moreover, the Activity entry with CCRF-CEM [2] was “Toxic”. The half-maximal inhibitory concentration (IC50) with CCRF-CEM [3] was determined as 14.2 nM. In addition, in the data set with CCRF-CEM [6], the “Ratio IC50” value stood at 30.
